Test results from ChEMBL document CHEMBL3585348, “Armochaetoglobins A-J: Cytochalasan Alkaloids from Chaetomium globosum TW1-1, a Fungus Derived from the Terrestrial Arthropod Armadillidium vulgare” (J Nat Prod, 2015).

What was measured:
SMMC-7721 = assay: Cytotoxicity against human SMMC7721 cells assessed as cell viability after 48 hrs by MTS assay; assay type: functional, cell-based; settings: SMMC-7721, 48 h
Procedure, shortened: (§1)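 Adherent cells grown in DMEM or RPMI1640 with 10% FBS at 37 °C in 5% CO2, seeded in 96-well plates, and left to adhere 12 h. Compounds were added at 0.0625, 0.32, 1.6, 8 and 40 μM for 48 h, in triplicate, with cisplatin and paclitaxel as positive controls. MTS (5 mg/mL) was added for 4 h at 37 °C, cells lysed in 10% SDS, and OD read at 595 nm.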

A549 = assay: Cytotoxicity against human A549 cells assessed as cell viability after 48 hrs by MTS assay; assay type: functional, cell-based; settings: A549, 48 h; procedure, shortened: as §1
SW480 = assay: Cytotoxicity against human SW480 cells assessed as cell viability after 48 hrs by MTS assay; assay type: functional, cell-based; settings: SW480, 48 h; procedure, shortened: as §1
[1] = Cytotoxicity against human BEAS2B cells assessed as cell viability after 48 hrs by MTS assay; assay type: cell-based; settings: BEAS-2B
Procedure, shortened: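 Noncancerous human bronchial epithelial BEAS-2B cells grown in DMEM or RPMI1640 with 10% FBS at 37 °C in 5% CO2, seeded in 96-well plates and allowed 12 h to adhere before compound addition. Viability was read after adding MTS (5 mg/mL) for 4 h at 37 °C, lysing in 10% SDS, and measuring formazan OD at 595 nm.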

HL-60 = assay: Cytotoxicity against human HL60 cells assessed as cell viability after 48 hrs by MTS assay; assay type: functional, cell-based; settings: HL-60, 48 h
Procedure, shortened: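 HL-60 suspension cells grown in DMEM or RPMI1640 with 10% FBS at 37 °C in 5% CO2, seeded at 1 × 10^5 cells/mL just before dosing. Exposure was 48 h, in triplicate, at 0.0625–40 μM (five concentrations), with cisplatin and paclitaxel controls. MTS (5 mg/mL) was added for 4 h at 37 °C, followed by 10% SDS lysis and OD at 595 nm.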

MCF7 = assay: Cytotoxicity against human MCF7 cells assessed as cell viability after 48 hrs by MTS assay; assay type: functional, cell-based; settings: MCF7, 48 h; procedure, shortened: as §1

SMILES	IC50 (SMMC-7721) [µM]	IC50 (A549) [µM]	IC50 (SW480) [µM]	IC50 [1] [µM]	IC50 (HL-60) [µM]	IC50 (MCF7) [µM]
COC(=O)CCC(=O)[C@@]12C(=O)N[C@@H](Cc3c[nH]c4ccccc34)[C@@H]1[C@H](C)[C@@]1(C)O[C@H]1[C@@H]2/C=C/CC(C)/C=C(\C)C=O (stereo not given in full)	10.8	19.8	38.2	5.68	14	22.7
C/C1=C\[C@@H](C)C/C=C/[C@H]2C=C(CO)[C@@H](C)[C@H]3[C@H](Cc4c[nH]c5ccccc45)NC(=O)[C@]32C(=O)/C=C/C(=O)[C@@H]1O	9.83	8.01	3.9	3.34	3.31	4.06
C/C1=C\[C@@H](C)C/C=C/[C@H]2C=C(CO)[C@@H](C)[C@H]3[C@H](Cc4c[nH]c5ccccc45)NC(=O)[C@]32C(=O)CCC(=O)C1	> 40	> 40	> 40	> 40	> 40	> 40
CC1=C[C@@H]2/C=C/C[C@H](C)/C=C(\C)[C@@H](O)[C@@H](O)CCC(=O)[C@]23C(=O)N[C@@H](Cc2c[nH]c4ccccc24)[C@@H]3[C@@H]1C	> 40	> 40	> 40	> 40	> 40	> 40
C/C1=C\[C@@H](C)C/C=C/[C@H]2[C@H](O)[C@@]3(C)O[C@@]4(Cc5c[nH]c6ccccc56)NC(=O)[C@]2(C(=O)CCC(=O)C1=O)[C@H]4[C@@H]3C	17.4	17.7	35.3	16.6	18.2	19.1
CC1=C[C@@H]2/C=C/C[C@H](C)/C=C(\C)C(=O)[C@@H](O)CCC(=O)[C@]23C(=O)N[C@@H](Cc2c[nH]c4ccccc24)[C@@H]3[C@@H]1C	13.8	14.3	20.6	16	12.6	14.8
CC(=O)O[C@H]1C(=O)[C@@]2(C)[C@H]([C@H](OC(=O)c3ccccc3)[C@]3(O)C[C@H](OC(=O)[C@H](O)[C@@H](NC(=O)c4ccccc4)c4ccccc4)C(C)=C1C3(C)C)[C@]1(OC(C)=O)CO[C@@H]1C[C@@H]2O [PACLITAXEL]	< 0.008	< 0.008	< 0.008	0.58	< 0.008	< 0.008
C/C(C=O)=C\C(C)C/C=C/[C@H]1[C@@H]2O[C@]2(C)[C@@H](C)[C@H]2[C@H](Cc3c[nH]c4ccccc34)NC(=O)[C@]21C(=O)CCCO (stereo not given in full)	10.6	16.3	> 40	15.5	11.9	> 40
C/C(C=O)=C\C(C)C/C=C/[C@H]1[C@@H]2O[C@]2(C)[C@@H](C)[C@H]2[C@H](Cc3c[nH]c4ccccc34)NC(=O)[C@]21C(=O)CCC(=O)O (stereo not given in full)	25	> 40	> 40	> 40	> 40	> 40
C/C(=C\C(C)C/C=C/[C@H]1[C@@H]2O[C@]2(C)[C@@H](C)[C@H]2[C@H](Cc3c[nH]c4ccccc34)NC(=O)[C@]21C(=O)CCCO)CO (stereo not given in full)	19.4	30.9	> 40	23.1	16.5	> 40
